Results reported in ChEMBL document CHEMBL4825702, “5-Aminonaphthalene derivatives as selective nonnucleoside nuclear receptor binding SET domain-protein 2 (NSD2) inhibitors for the treatment of multiple myeloma” (Eur J Med Chem, 2021).
pIC50: −log10 of the molar value. Active and inactive are the calls of the source. The calls are words filed in the database; no cut-off is given here.

Key:
[1] = molecular target: Histone-lysine N-methyltransferase, H3 lysine-36 specific (Homo sapiens, UniProt Q96L73); assay: Inhibition of NSD1 (unknown origin) using SAM as substrate preincubated for 10 mins followed by substrate addition measured after 4 hrs by AlphaLISA method
Histone-lysine N-methyltransferase, H3 lysine-36 specific, sequence (Q96L73 whole entry): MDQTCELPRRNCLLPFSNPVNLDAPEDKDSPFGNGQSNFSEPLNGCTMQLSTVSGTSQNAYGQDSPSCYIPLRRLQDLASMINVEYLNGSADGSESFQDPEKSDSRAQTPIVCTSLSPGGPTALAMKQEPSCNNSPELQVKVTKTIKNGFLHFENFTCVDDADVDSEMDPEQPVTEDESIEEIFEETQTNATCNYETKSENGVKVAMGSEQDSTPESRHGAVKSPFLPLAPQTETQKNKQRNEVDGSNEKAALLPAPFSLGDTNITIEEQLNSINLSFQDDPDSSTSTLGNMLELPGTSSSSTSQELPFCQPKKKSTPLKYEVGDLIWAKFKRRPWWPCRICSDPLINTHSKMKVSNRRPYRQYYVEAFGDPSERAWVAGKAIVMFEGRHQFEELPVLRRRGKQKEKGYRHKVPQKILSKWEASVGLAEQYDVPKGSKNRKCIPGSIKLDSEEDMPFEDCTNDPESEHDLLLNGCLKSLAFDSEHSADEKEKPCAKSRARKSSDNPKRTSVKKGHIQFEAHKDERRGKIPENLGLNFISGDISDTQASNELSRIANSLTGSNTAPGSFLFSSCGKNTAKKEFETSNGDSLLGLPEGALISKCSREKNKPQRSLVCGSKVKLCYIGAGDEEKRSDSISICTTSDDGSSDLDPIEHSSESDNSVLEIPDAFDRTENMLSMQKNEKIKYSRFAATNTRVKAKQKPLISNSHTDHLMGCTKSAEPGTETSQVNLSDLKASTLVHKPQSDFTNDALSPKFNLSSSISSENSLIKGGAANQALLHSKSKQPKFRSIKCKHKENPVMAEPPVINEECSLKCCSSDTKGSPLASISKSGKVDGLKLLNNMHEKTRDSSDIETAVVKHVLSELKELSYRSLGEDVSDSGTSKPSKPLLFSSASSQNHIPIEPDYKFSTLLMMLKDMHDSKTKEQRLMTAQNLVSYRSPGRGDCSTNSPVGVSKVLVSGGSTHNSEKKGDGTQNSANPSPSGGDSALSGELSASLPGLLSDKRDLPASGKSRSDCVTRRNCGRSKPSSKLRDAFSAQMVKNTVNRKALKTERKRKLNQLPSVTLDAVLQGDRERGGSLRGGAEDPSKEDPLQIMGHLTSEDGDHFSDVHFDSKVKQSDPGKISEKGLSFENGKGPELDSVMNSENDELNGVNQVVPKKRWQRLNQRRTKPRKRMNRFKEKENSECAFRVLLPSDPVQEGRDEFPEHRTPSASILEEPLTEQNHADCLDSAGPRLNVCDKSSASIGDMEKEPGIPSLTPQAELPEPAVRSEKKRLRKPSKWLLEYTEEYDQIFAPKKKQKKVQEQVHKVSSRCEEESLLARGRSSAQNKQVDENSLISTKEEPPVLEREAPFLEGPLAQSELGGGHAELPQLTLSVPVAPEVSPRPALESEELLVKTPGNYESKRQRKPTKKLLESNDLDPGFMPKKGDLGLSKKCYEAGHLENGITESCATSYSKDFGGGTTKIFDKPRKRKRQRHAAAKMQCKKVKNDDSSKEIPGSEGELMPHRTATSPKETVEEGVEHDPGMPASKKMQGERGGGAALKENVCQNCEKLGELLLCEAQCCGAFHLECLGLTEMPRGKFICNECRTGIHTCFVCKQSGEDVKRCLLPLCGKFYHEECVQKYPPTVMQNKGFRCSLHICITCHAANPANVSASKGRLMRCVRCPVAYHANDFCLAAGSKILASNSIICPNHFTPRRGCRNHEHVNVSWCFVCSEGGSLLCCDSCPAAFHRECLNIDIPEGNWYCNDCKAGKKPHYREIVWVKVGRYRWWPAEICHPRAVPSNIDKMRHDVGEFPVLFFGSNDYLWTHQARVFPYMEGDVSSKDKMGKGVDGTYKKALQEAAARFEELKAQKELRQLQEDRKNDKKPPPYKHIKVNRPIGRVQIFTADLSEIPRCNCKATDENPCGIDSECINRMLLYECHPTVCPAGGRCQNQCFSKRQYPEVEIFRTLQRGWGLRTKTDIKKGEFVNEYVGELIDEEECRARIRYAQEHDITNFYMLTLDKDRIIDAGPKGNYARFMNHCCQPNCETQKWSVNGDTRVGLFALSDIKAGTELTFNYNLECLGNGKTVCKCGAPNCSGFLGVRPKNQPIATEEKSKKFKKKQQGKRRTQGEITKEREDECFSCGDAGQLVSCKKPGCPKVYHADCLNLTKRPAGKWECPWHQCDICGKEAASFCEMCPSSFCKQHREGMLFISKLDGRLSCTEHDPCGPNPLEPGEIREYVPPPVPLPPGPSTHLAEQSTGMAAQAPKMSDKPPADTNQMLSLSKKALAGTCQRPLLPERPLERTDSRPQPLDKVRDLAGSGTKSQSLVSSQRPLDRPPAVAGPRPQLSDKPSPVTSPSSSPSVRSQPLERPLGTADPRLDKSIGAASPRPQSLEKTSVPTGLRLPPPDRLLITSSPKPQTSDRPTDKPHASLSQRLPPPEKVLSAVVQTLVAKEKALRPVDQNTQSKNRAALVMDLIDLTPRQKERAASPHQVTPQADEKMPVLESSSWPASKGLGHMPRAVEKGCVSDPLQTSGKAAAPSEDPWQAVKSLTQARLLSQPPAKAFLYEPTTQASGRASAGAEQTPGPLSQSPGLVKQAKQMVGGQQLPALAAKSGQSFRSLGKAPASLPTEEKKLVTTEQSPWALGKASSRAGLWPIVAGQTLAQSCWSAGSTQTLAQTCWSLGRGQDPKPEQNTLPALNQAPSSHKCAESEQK

[2] = molecular target: Histone-arginine methyltransferase CARM1 (Homo sapiens, UniProt Q86X55); assay: Inhibition of PRMT4 (unknown origin) using SAM as substrate preincubated for 10 mins followed by substrate addition measured after 4 hrs by AlphaLISA method
Histone-arginine methyltransferase CARM1, sequence (Q86X55 whole entry): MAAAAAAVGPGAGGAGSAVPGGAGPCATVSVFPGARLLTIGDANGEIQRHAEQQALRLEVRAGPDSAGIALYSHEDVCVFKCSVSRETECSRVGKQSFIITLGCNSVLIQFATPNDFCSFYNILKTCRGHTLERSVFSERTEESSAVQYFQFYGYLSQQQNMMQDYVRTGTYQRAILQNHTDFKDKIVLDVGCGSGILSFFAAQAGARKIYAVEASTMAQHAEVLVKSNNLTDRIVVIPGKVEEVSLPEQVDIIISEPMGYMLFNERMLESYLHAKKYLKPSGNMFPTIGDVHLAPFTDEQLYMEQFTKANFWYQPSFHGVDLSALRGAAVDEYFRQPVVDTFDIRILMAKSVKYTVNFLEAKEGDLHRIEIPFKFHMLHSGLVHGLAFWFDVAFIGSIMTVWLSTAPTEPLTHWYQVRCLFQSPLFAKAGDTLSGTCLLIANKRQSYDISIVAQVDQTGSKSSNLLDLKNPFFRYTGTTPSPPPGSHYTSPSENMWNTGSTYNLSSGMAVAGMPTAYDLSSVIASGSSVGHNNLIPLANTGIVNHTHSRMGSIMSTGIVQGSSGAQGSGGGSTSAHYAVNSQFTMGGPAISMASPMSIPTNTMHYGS

[3] = tested on: KMS-11; assay: Antiproliferative activity against human KMS-11 cells assessed as reduction in cell viability incubated for 6 days by CCK8 assay; format: functional, cell-based; settings: dose 1-100 µM, time 6.0 day
Method in brief: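 Cells seeded in triplicate at 6000–20000 per well and left 24 h, then exposed to increasing concentrations for a further 6 days. Viability read with CCK-8 and growth IC50 derived from the dose–response.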

[4] = tested on: RS4-11; assay: Antiproliferative activity against human RS4-11 cells assessed as reduction in cell viability at 1 to 100 uM by CCK8 assay; format: functional, cell-based; settings: dose 1-100 µM, time 6.0 day, TDE = time-dependent effect
[5] = tested on: KMS-11; assay: Antiproliferative activity against human KMS-11 cells assessed as reduction in cell viability at 1 to 100 uM by CCK8 assay; format: functional, cell-based; settings: dose 1-100 µM, time 6.0 day, TDE = time-dependent effect
[6] = Half life in CD-1 mouse at 2 mg/kg, ip measured up to 24 hrs by LC-MS/MS; format: ADME, organism-based; settings: in vivo
Method in brief: (§1)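 CD-1 mice given a single 2 mg/kg dose i.p. or i.v. (n = 3 per group). Blood sampled at 0, 0.083, 0.25, 0.5, 1, 2, 4, 6, 8 and 24 h and centrifuged for plasma, with internal standard added. Plasma deproteinized with methanol/acetonitrile (1:1), supernatant diluted with acetonitrile/water, and compound measured by LC/MS/MS.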

[7] = Half life in CD-1 mouse at 2 mg/kg, iv measured up to 24 hrs by LC-MS/MS; format: ADME, organism-based; settings: in vivo; method in brief: as §1
[8] = AUC in CD-1 mouse at 2 mg/kg, ip measured up to 24 hrs by LC-MS/MS; format: ADME, organism-based; design: route intraperitoneal, dose 2 mg/kg, time <=24; settings: in vivo; method in brief: as §1
[9] = AUC in CD-1 mouse at 2 mg/kg, iv measured up to 24 hrs by LC-MS/MS; format: ADME, organism-based; design: route intravenous, dose 2 mg/kg, time <=24; settings: in vivo; method in brief: as §1
[10] = Volume of distribution in CD-1 mouse at 2 mg/kg, iv measured up to 24 hrs by LC-MS/MS; format: ADME, organism-based; settings: in vivo
Method in brief: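 CD-1 mice dosed at 2 mg/kg i.p. or i.v., n = 3 per group. Blood sampled at 0, 0.083, 0.25, 0.5, 1, 2, 4, 6, 8 and 24 h and spun for plasma. Internal standard added, deproteinized with methanol/acetonitrile (1:1), supernatant diluted and analysed by LC/MS/MS.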

[11] = tested on: RS4-11; assay: Antitumor activity against human RS4-11 cells xenografted in SCID mouse assessed as tumor growth inhibition at 25 mg/kg, ip qd administered consecutively for 21 days relative to control; settings: RS4-11, ip, 504 h, read-out: TGI
[12] = tested on: RS4-11; assay: Antitumor activity against human RS4-11 cells xenografted in SCID mouse assessed as tumor growth inhibition at 50 mg/kg, ip qd administered consecutively for 21 days relative to control; settings: RS4-11, ip, 504 h, read-out: TGI
[13] = tested on: RS4-11; assay: Toxicity in SCID mouse xenografted with human RS4-11 cells assessed as body weight LOSS at 25 to 50 mg/kg, ip qd administered consecutively for 21 days; format: functional, organism-based; settings: dose 25-50 mg/kg, time 21.0 day
Method in brief: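 Female SCID mice, 4 weeks old, implanted subcutaneously in the flank with 1 × 10⁷ RS4:11 cells in 0.2 mL PBS. At about 100 mm³, groups of n = 8 received 25 or 50 mg/kg or vehicle intraperitoneally once daily for 21 days. Body weight and tumors measured twice weekly.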

[14] = molecular target: Protransforming growth factor alpha (Homo sapiens) (UniProt P01135); assay: Inhibition of TGFA transcriptional activity in human KMS-11 cells assessed as reduction in H3K36 methylation at 10 uM measured after 72 hrs by chip q-PCR analysis; format: cell-based
Protransforming growth factor alpha (Homo sapiens), sequence (P01135 whole entry): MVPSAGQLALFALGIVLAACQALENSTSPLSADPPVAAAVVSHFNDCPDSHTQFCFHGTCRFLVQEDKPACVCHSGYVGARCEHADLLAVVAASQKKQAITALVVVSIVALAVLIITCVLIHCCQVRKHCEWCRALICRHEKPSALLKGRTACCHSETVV
Method in brief: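 KMS11 cells treated with test agent or DMSO. ChIP with magnetic-bead enzymatic chromatin IP kit using anti-H3K36me2, anti-histone H3 and IgG control antibodies. H3K36me2 quantified by qPCR with primers spanning the promoter regions of TGFA, MET, PAK1 and RRAS2.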

[15] = tested on: RS4-11; assay: cells; settings: Homo sapiens, RS4-11, 72 h, read-out: Activity
[16] = tested on: RS4-11; assay: cells; settings: Homo sapiens, RS4-11, 72 h, read-out: Activity; remark: listed apart in the source
[17] = tested on: KMS-11; assay: cells; settings: Homo sapiens, KMS-11, 72 h, read-out: Activity
[18] = tested on: U2932; assay: Antiproliferative activity against human U2932 cells assessed as reduction in cell viability incubated for 6 days by CCK8 assay
[19] = tested on: HL-60; assay: Antiproliferative activity against human HL-60 cells assessed as reduction in cell viability incubated for 6 days by CCK8 assay
[20] = tested on: KMS-11; assay: Antiproliferative activity against human KMS-11 cells assessed as reduction in cell viability incubated for 6 days by CCK8 assay; settings: KMS-11, 6 days
[21] = tested on: MOLT-4; assay: Antiproliferative activity against human MOLT-4 cells assessed as reduction in cell viability incubated for 6 days by CCK8 assay
[22] = tested on: Jurkat; assay: Antiproliferative activity against human Jurkat cells assessed as reduction in cell viability incubated for 6 days by CCK8 assay
[23] = tested on: NCI-H929; assay: Antiproliferative activity against human NCI-H929 cells assessed as reduction in cell viability incubated for 6 days by CCK8 assay
[24] = tested on: OCI-AML-5; assay: Antiproliferative activity against human OCI-AML5 cells assessed as reduction in cell viability incubated for 6 days by CCK8 assay
[25] = tested on: Pfeiffer; assay: Antiproliferative activity against human Pfeiffer cells assessed as reduction in cell viability incubated for 6 days by CCK8 assay
[26] = tested on: WSUDLCL2; assay: Antiproliferative activity against human WSUDLCL2 cells assessed as reduction in cell viability incubated for 6 days by CCK8 assay
[27] = tested on: RPMI-8226; assay: Antiproliferative activity against human RPMI-8226 cells assessed as reduction in cell viability incubated for 6 days by CCK8 assay
[28] = tested on: KARPAS-422; assay: Antiproliferative activity against human KARPAS-422 cells assessed as reduction in cell viability incubated for 6 days by CCK8 assay
[29] = Inhibition of PAK1 transcriptional activity in human KMS-11 cells assessed as reduction in H3K36 methylation at 10 uM measured after 72 hrs by chip q-PCR analysis

For `Cl.Nc1cccc2c(S(=O)(=O)NCc3ccccc3)cccc12`, the pIC50 [1] was less than 4.70, the pIC50 [2] was less than 4.70 and the Activity [3] was “Dose-Dependent Effect”. The Activity [4] was “Tde”, the Activity [5] was “Tde” and the half-life [6] was 33.6 min. For the same compound, the half-life [7] was 39.6 min, the AUC at 24 h [8] was 150 ng·h/mL and the AUC at 24 h [9] was 204 ng·h/mL. The Vd [10] was 3.85 L/kg, the inhibition in vivo at 25 mg/kg [11] was 43.6% and the inhibition in vivo at 50 mg/kg [12] was 37.2%. The Activity [13] was “Not toxic”, the inhibition [14] was “Active” and the viability at 5 µM [15] was 2.19%. The viability at 10 µM [16] was 3.53%, the viability at 5 µM [17] was 58.7% and the Activity [18] was “Active”. For the same compound, the Activity [19] was “Active”, the pIC50 [20] was 5.73 and the Activity [21] was “Active”. The Activity [22] was “Active”, the Activity [23] was “Active” and the Activity [24] was “Active”. For the same compound, the Activity [25] was “Active”, the Activity [26] was “Active” and the Activity [27] was “Active”. The Activity [28] was “Active” and the inhibition [29] was “Active”.
